Values after ≈ are worked out from the molar mass of the structure shown.
How the values were obtained:
Format in all cases: functional
Staphylococcus aureus [1] = experiment: Antibacterial activity against methicillin-resistant Staphylococcus aureus N315 after 24 hrs by micro-broth dilution method; details: N315, 24 h
Outline: (§1)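 Broth microdilution per NCCLS in Mueller-Hinton broth. Inoculum adjusted in sterile saline to 1×10^4–1×10^5 CFU. Compounds taken from DMSO stocks and serially diluted two-fold to final 256–0.25 µg/mL (11 levels). Incubation 37 °C, 24 h, with a DMSO solvent control. Growth read visually and spectrophotometrically. MIC is the lowest concentration that arrests growth.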

Bacillus subtilis = experiment: Antibacterial activity against Bacillus subtilis ATCC 21216 after 24 hrs by micro-broth dilution method; details: ATCC 21216, 24 h
Outline: (§2)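 MIC by broth microdilution following NCCLS methods. Inoculum adjusted in sterile saline to 1×10^4–1×10^5 CFU. Compounds from DMSO stocks, two-fold serial dilutions in Mueller-Hinton broth at 256 down to 0.25 µg/mL. Incubation 37 °C, 24 h. DMSO solvent control at matching dilutions. Growth read visually and spectrophotometrically. MIC is the lowest concentration arresting growth.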

Escherichia coli = experiment: Antibacterial activity against Escherichia coli ATCC 25922 after 24 hrs by micro-broth dilution method; details: ATCC 25922, 24 h; outline: as §2
Pseudomonas aeruginosa = experiment: Antibacterial activity against Pseudomonas aeruginosa ATCC 27853 after 24 hrs by micro-broth dilution method; details: ATCC 27853, 24 h; outline: as §2
Aspergillus fumigatus = experiment: Antifungal activity against Aspergillus fumigatus ATCC 96918 after 24 hrs by micro-broth dilution method; details: ATCC 96918, 24 h
Outline: (§3)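 Broth microdilution per NCCLS. Spore suspension in sterile distilled water, taken from 1-day-old cultures on Sabouraud agar, final 1–5×10^3 spores/mL. Compounds diluted from stocks in RPMI 1640 to eleven concentrations, 0.25–256 µg/mL. Incubation 35 °C, 24 h. Growth scored visually and spectrophotometrically. MIC is the lowest concentration arresting fungal growth.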

Staphylococcus aureus [2] = experiment: Antibacterial activity against Staphylococcus aureus ATCC 29213 after 24 hrs by micro-broth dilution method; details: ATCC 29213, 24 h; outline: as §1
Bacillus = experiment: Antibacterial activity against Bacillus proteus ATCC 13315 after 24 hrs by micro-broth dilution method; details: ATCC 13315, 24 h; outline: as §2
Candida albicans = experiment: Antifungal activity against Candida albicans ATCC 76615 after 24 hrs by micro-broth dilution method; details: ATCC 76615, 24 h; outline: as §3

| SMILES | MIC (Staphylococcus aureus [1]) [µg/mL] | MIC (Bacillus subtilis) [µg/mL] | MIC (Escherichia coli) [µg/mL] | MIC (Pseudomonas aeruginosa) [µg/mL] | MIC (Aspergillus fumigatus) [µg/mL] | MIC (Staphylococcus aureus [2]) [µg/mL] | MIC (Bacillus) [µg/mL] | MIC (Candida albicans) [µg/mL] |
| --- | --- | --- | --- | --- | --- | --- | --- | --- |
| Fc1ccc(CN(CCn2ccnc2)CCn2ccnc2)c(F)c1 | 32 (≈ 96.6 µM) | 32 (≈ 96.6 µM) | 64 (≈ 193 µM) | 128 (≈ 386 µM) | > 256 | 32 (≈ 96.6 µM) | 64 (≈ 193 µM) | > 256 |
| Fc1ccc(CN(CCn2cnc3ccccc32)CCn2cnc3ccccc32)c(F)c1.O=[N+]([O-])O | 256 | > 256 | > 256 | > 256 | > 256 | 128 | 128 | > 256 |
| Clc1cccc(CN(CCn2ccnc2)CCn2ccnc2)c1 | > 256 | 128 (≈ 388 µM) | 32 (≈ 97 µM) | 32 (≈ 97 µM) | > 256 | 64 (≈ 194 µM) | 64 (≈ 194 µM) | > 256 |
